CRFR2-BP antag: blocks CRF-induced signaling of the CRF-BP/CRF-R2 complex; hit rate 0.59% among 350,000; AID 588475; HEK293 CRF-R2/CRF-BP, CRF-induced calcium fluorescence; inhibition, % at 11.8 µM;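 active means inhibition of the ligand-induced calcium signal above about 50% at the single tested concentration, limit read from the data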
CRFR2-BP ag: agonists of human CRF-binding protein/CRF-R2 receptor complex; HEK293 CRF-R2/CRF-BP, calcium dye fluorescence (FLIPR); percent of saturating CRF peptide response; activation, % at 13.2 µM; hit rate 0.46% among 350,000; AID 588473;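 active means activation of at least 50%, plus an integration ratio under a set limit after plate pattern correction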;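 further: plate controls were neutral control wells without compound for no effect and CRF at EC100 for full effect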
CSN deneddyl inh: blocks human CSN-mediated cullin deneddylation | Q92905 | inhibition, % at 12.5 µM | Purified CSN, SCF-Nedd8-OG deneddylation, fluorescence polarization | hit rate 0.38% among 360,000 | AID 651999;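 active means pattern-corrected inhibition above about 35%, with an unprinted fluorescence ratio check between 0.5 and 1.5, limit read from the data, passing the limit was not always enough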;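 further: 0% = enzyme with substrate and 100% = substrate without enzyme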
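Test system: Human Csn5 produced in HEK293T cells | Compound: 12.5 µM single point | Times: 90 min, room temperature | Signal: Fluorescence polarization readout | Read-out basis: % inhibition of substrate cleavage by Csn5 | Controls: no-enzyme wells high, enzyme-with-substrate wells low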
HNF4A DNA FP: change in binding of human HNF4 alpha to DNA. P41235. activity change, % at 10 µM. HNF4a-FITC DNA binding, fluorescence polarization, 1 h. hit rate 0.3% among 360,000. AID 1224865; in the data active means activity change above about 30%, passing the limit was not always enough
Target sequence (P41235 whole entry, looked up): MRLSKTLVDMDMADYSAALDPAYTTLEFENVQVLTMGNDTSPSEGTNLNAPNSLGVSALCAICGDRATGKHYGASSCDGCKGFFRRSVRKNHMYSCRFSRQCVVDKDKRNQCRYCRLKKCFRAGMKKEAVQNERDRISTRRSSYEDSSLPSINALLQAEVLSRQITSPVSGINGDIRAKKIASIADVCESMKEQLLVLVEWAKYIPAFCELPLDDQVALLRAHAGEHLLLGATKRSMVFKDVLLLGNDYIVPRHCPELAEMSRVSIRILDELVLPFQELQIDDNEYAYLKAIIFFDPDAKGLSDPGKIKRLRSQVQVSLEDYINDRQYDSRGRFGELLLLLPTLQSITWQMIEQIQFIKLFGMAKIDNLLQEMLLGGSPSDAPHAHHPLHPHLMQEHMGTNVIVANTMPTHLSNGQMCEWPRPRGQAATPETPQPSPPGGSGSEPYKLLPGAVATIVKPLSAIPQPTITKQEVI
TPT1 inhibitor: inhibitors of Candida albicans tRNA 2'-phosphotransferase TPT1; recombinant caTPT1, FP RNA substrate dephosphorylation; inhibition, % at 5 µM; hit rate 0.81% among 300,000; AID 1962;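 active means inhibition above the mean of all tested compounds plus 3 SD, set per screening campaign, cut at about 24% in these data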;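 further: plate controls were DMSO alone for no effect and ferristatin control at 100 nM for full effect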
Rpn11 block: blocks the human proteasome subunit Rpn11; human 26S proteasome, Ub4-pepOG fluorescence polarization; 20S core pre-blocked with epoxomicin; calls only at 20 µM; hit rate 0.59% among 360,000;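 active means inhibition at 20 µM, scaled to each plate's controls, above about 33%, limit read from the data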
Rpn11 inh conf: Rpn11 inhibition confirmation, single concentration | hit rate 29% among 1,900 | inhibition, % at 20 µM | shares compounds with Rpn11 block | purified human 26S proteasome, Ub4-pepOG fluorescence polarization; proteasome pretreated with epoxomicin
MMP-2 counter-1: counter-screen for RPN11 inhibitors: inhibition of human MMP-2; shares compounds with Rpn11 block; hit rate 4% among 1,900; recombinant MMP-2, FRET peptide cleavage fluorescence; inhibition, % at 20 µM;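 further: human MMP-2 activated beforehand with APMA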
Thrombin FP: blocks bovine thrombin, flagging nonselective RPN11 hits | shares compounds with Rpn11 block | bovine thrombin cleavage of Ub4-pepOG, fluorescence polarization | inhibition, % at 20 µM | hit rate 13% among 1,900 | AID 602333;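 active means mean inhibition at least 40% at 20 µM, or signal 3 deviations below plate average, so some actives read negative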;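 further: plate controls were thrombin with DMSO for no effect and buffer wells lacking thrombin for full effect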
CSN5 deneddyl: Csn5 (human) deneddylation inhibition, single-concentration validation; shares compounds with CSN deneddyl inh; Csn5 deneddylation of SCF-Nedd8OG, fluorescence polarization, 90 min; inhibition, % at 16.6 µM; hit rate 62% among 540; AID 720654; in the data active means inhibition above about 50%;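 further: 0% = DMSO with enzyme and 100% = no enzyme wells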
MMP-2 counter-2: MMP-2 (human) inhibition, counter-screen for CSN hits; shares compounds with CSN deneddyl inh; recombinant MMP-2, FRET substrate fluorescence, 60 min; inhibition, % at 16.6 µM; hit rate 33% among 540;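 active means corrected plate-normalized z-score of 5 or more, or -5 or less, or inhibition of 15% or more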;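 further: plate controls were DMSO wells with enzyme for no effect and buffer wells lacking MMP-2 for full effect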
Thrombin counter: counter-screen for CSN deneddylation inhibitors: bovine thrombin inhibition | bovine thrombin cleavage of Ub4-pepOG, fluorescence polarization | shares compounds with CSN deneddyl inh | hit rate 49% among 540 | AID 720656 | inhibition, % at 16.6 µM;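 active means inhibition at or above a set limit, with a fluorescence interference ratio between 0.5 and a set maximum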
HNF4A confirm: change in binding of human HNF4 alpha to DNA, retest; HNF4A-FITC DNA binding, fluorescence polarization, 1 h; hit rate 99% among 210; activity change, % at 12.5 µM; AID 1224897; shares compounds with HNF4A DNA FP; call rule not given here
Starred values were filed as active, the others as inactive; i = inactive; / = not tested or not shown; + = active, no number; ! = not active in a repeat. Hits are enriched below; roughly 2.3% of the tested compounds scored in any of these assays. Unless noted, no stated cut-off is given here; in the data, active means inhibition above about 40%; inactive means the rest.

SMILES	CRFR2-BP antag	CRFR2-BP ag	CSN deneddyl inh	HNF4A DNA FP	TPT1 inhibitor	Rpn11 block	CSN5 deneddyl	MMP-2 counter-2	Thrombin counter	others
C=C1C(=O)O[C@@H]2C[C@@H](C)[C@@H]3C=CC(=O)[C@@]3(C)[C@@H](OC(=O)CC(=O)O[C@H]3[C@@H]4C(=C)C(=O)O[C@@H]4C[C@@H](C)[C@@H]4C=CC(=O)[C@]43C)[C@H]12	8	4	57*	-25	5	+	/	1	21*
Nc1ccnn1C1CCNCC1	17	1	1	2	-3	i	/	/	/
C[C@H]1CC[C@@H]2[C@@H](C)[C@H]3[C@H](C[C@H]4[C@@H]5CC=C6C[C@@H](O[C@@H]7O[C@H](CO)[C@H](O)[C@H](O[C@@H]8O[C@H](CO)[C@@H](O)[C@H](O)[C@H]8O)[C@H]7O[C@@H]7O[C@@H](C)[C@H](O)[C@@H](O)[C@H]7O)CC[C@]6(C)[C@H]5CC[C@]34C)N2C1	-22	67*	16	44*	28*	/	/	/	/	HNF4A confirm=40*
Cc1nc2c(=O)n(C)c(=O)nc-2n(C)n1	-4	2	63*	78*	-1	i	12	10	-41
CN1/C(=C\C=C\C2=[N+](C)c3ccc4ccccc4c3C2(C)C)C(C)(C)c2ccccc21	/	/	/	/	-71	/	/	/	/
CC(c1ccccc1)n1cncc1C(=O)O (centres undefined)	4	-2	0	-1	-4	i	/	/	/
Clc1ccc(OCC#CCN2CCCCCC2)cc1	3	0	-7	4	7	i	/	/	/
Cc1ccc(N2C(=O)NC(=O)/C(=C/c3ccc(-c4ccc(C(=O)O)c(Cl)c4)o3)C2=O)cc1	-11	9	13	-14	9	i	/	/	/
CCOC(=O)c1c(NS(=O)(=O)c2ccccc2)n(CCCOC)c2nc3ccccc3nc12	-3	-5	49*	1	-2	i	95*	-3	-1
CCCCC(=O)N/N=C/c1c(O)n(CCc2ccccc2)c(=O)[nH]c1=O	22	1	2	2	3	i	/	/	/
O=C(N/N=C/c1c(O)n(CCC2=CCCCC2)c(=S)[nH]c1=O)c1ccccc1	55*	1	7	9	18	+	/	/	/	Rpn11 inh conf=76*;MMP-2 counter-1=-2;Thrombin FP=13
O=C1NC(=O)N(c2ccccc2)C(=O)/C1=C/C=C/c1ccco1	-43	2	42*	-1	19	+	58*	16*	14	Rpn11 inh conf=13;MMP-2 counter-1=21;Thrombin FP=5
CN(C)c1ccc(/C=C/C=C2/C(=O)NC(=O)N(c3ccccc3)C2=O)cc1	-45	47	38*	11	/	+	72*	-13	12	Rpn11 inh conf=65*;MMP-2 counter-1=-22;Thrombin FP=34
O=C(N/N=C/c1c(O)n(-c2ccccc2)c(=O)[nH]c1=O)c1ccncc1	-4	-1	11	7	16	i	/	/	/
CCC(C)N1CCN(C(=O)COc2ccc3ccccc3c2)CC1 (centres undefined)	4	0	-3	10	-3	+	/	/	/	Rpn11 inh conf=-2;MMP-2 counter-1=-9;Thrombin FP=1
CCCCn1c(O)c(/C=C/C=Nc2ccccc2)c(=O)[nH]c1=O	-134	113*	47*	55*	141*	/	50	-11	37*
NC(=O)c1ccc(N=Cc2c(O)n(Cc3ccco3)c(=O)[nH]c2=O)cc1	2	1	45*	-26	16	i	39	55*	1
CCOC(=O)c1c(C)n(CCN2CCN(C)CC2)c2ccc(OC)cc12	-22	-1	-5	-4	-4	i	/	/	/
CN1C(=O)/C(=C/C=C/c2ccco2)C(=O)NC1=S	3	11	65*	4	23	+	29	20*	50*
CCc1ccc(N2C(=O)NC(=O)/C(=C\c3cccn3CCOc3ccc(C(C)C)cc3)C2=O)cc1	-33	3	0	13	6	+	/	/	/	Rpn11 inh conf=-16;MMP-2 counter-1=-63;Thrombin FP=-9
COC(=O)CSC1=NN1c1cc(C)nc(N)n1	8	0	1	-2	-3	i	/	/	/
O=C1C(=O)c2ccccc2-c2ccccc21	-5	-1	59*	3	0	i	0	-2	-39
C/C(=C\c1ccc(N(C)C)cc1)[N+](=O)[O-]	1	6	-5	1	11	i	/	/	/
COc1cccc(C(=O)C2CCCN(C3CCOCC3)C2)c1 (centres undefined)	2	1	-1	2	-3	i	/	/	/
OCC1CN1C1CCCCC1 (centres undefined)	-8	0	4	2	/	i	/	/	/
CCCCn1c(O)c(/C=N/N2CCOCC2)c(=O)[nH]c1=S	-4	3	2	4	-1	i	/	/	/
Cc1c(P(=S)(c2ccccc2)c2ccccc2)[n+]2ccccc2n1C	30	-1	74*!	75	/	+!	/	/	/	Rpn11 inh conf=78*;MMP-2 counter-1=-249;Thrombin FP=13

Source: PubChem (several laboratories)
